“Also recorded” adds a separate entry of the source. Marks after values point to notes of the source that are not given here.
Tests used:
[1] = test system: breast cancer resistance protein; details: in vitro; cited from earlier work
[2] = cited from earlier work
[3] = test system: organic anion transporter 3; details: in vitro; cited from earlier work
cytochrome P450 3A4 = details: oxidative metabolism mediated by cytochrome P450 3A4; cited from earlier work
[4] = Single-dose plasma pharmacokinetics; type: in vivo, human; details: for Ratio of dose‐normalized geometric means AUC0‐∞ (90%CI) / Ratio of dose‐normalized geometric means Cmax (90%CI) / half-life: day 1; for half-life / Cmax / Tmax: human, plasma; for half-life: oral, across the 2‐ to 10‐mg dose range; for Cmax / Tmax: po; for Tmax: day 1, median (range); for CL/F: day 1, arithmetic mean (SD)
Procedure, shortened: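 Fasted healthy Chinese adults took a single oral dose of test compound (2, 4 or 10 mg) with 200 mL water on day 1. Plasma was sampled at 0.5–48 h by LC-MS/MS (K2EDTA plasma, liquid-liquid extraction, validated 0.200–200.00 ng/mL). Noncompartmental Cmax, tmax, AUC0‑∞ and CL/F were derived. A power model gave ratios of dose-normalized geometric means against 2 mg, with 90% CI.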

P‐glycoprotein = details: in vitro; cited from earlier work
[5] = Multiple-dose plasma pharmacokinetics; type: in vivo, human; details: for CL/F / RA (accumulation ratio): day 10, arithmetic mean (SD), N = 8; for Ratio of dose‐normalized geometric means AUCτ,ss (90%CI) / Ratio of dose‐normalized geometric means Cmax,ss (90%CI): multiple dose, day 10
Procedure, shortened: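 Oral test compound (2, 4, 10 mg) was given once daily on days 4–10 after an overnight fast of at least 10 h. Plasma was sampled predose on days 4–10 to judge steady state, and at 0.5–48 h after the day-10 dose. LC-MS/MS after liquid-liquid extraction from K2EDTA plasma, validated 0.200–200.00 ng/mL. Noncompartmental AUCτ,ss, Cmax,ss, tmax, t½, CL/F and accumulation ratio were derived.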

Safety and tolerability = type: in vivo, human; details: for Number of subjects (%) with ≥1 AE, all causalities: single and multiple doses
Procedure, shortened: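 Fasted healthy Chinese adults received oral test compound (2, 4, 10 mg) or placebo, single dose on day 1 then once daily on days 4–10, blinded and randomized. TEAEs were defined as onset or worsening after dosing and coded by MedDRA term. They were tabulated by treatment, relationship to drug, day of onset and severity. Single 12-lead ECGs, supine/standing blood pressure and pulse rate, and laboratory tests were also recorded.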

[6] = test system: multidrug and toxin extrusion protein 2‐K; details: in vitro; cited from earlier work
[7] = patients weighing <40 kg; cited from earlier work
[8] = Clinical laboratory tests; type: in vivo, human; details: for maximum mean decrease in ANC: day 10, 8 hours after dosing; for maximum mean decrease from baseline in ANC: day 1, 8 hours after dosing
Procedure, shortened: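 Randomized, subject- and investigator-blinded study in healthy Chinese adults (screening ANC ≥2000 cells/μL). Oral dose of 2, 4 or 10 mg test compound or placebo, given after an overnight fast of at least 10 h with 200 mL water, meals 3 h later. Single dose on day 1, then once daily on days 4–10. Clinical laboratory tests were run throughout, and ANC/ALC change was taken from baseline.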

## CCS(=O)(=O)N1CC(CC#N)(n2cc(-c3ncnc4[nH]ccc34)cn2)C1 [Baricitinib]
[1]
  transporter substrate: substrate
[2]
  excreted in the urine in an unchanged form: ~75%
  mean renal clearance: ~12 L/h^2
  oral‐dose clearance: 17 L/h
[2]; healthy White subjects, noncompartmental PK method
  mean terminal‐phase t1/2: approximately 8 hours
[2]; healthy White volunteers
  geometric mean terminal‐phase disposition half‐life (t1/2): about 8 hours
[3]
  transporter substrate: substrate
Cytochrome P450 3A4
  dose identified as undergoing biotransformation: < 10%
[4]; 4 mg vs 2 mg, single dose
  Ratio of dose‐normalized geometric means AUC0‐∞ (90%CI): 1.05 (1.00‐1.11)
  Ratio of dose‐normalized geometric means Cmax (90%CI): 1.09 (0.97‐1.22)
[4]; 10 mg vs 2 mg, single dose
  Ratio of dose‐normalized geometric means AUC0‐∞ (90%CI): 1.13 (1.01‐1.26)
  Ratio of dose‐normalized geometric means Cmax (90%CI): 1.22 (0.94‐1.58)
[4]; mean t1/2, single dose
  half-life: 5.9 to 7.4 h
[4]; t1/2, individual values, single dose
  half-life: 4.5 to 11.8 h
[4]; 2 mg
  Cmax: 24.6 ng/mL
[4]; 2 mg, single oral 2 mg, N = 8
  Tmax: 1 h
[4]; 4 mg
  Cmax: 51.3 ng/mL
[4]; 4 mg, single oral 4 mg, N = 9
  Tmax: 1 h
[4]; 10 mg
  Cmax: 152 ng/mL
[4]; 10 mg, single oral 10 mg, N = 8
  Tmax: 0.75 h
[4]; single oral 2 mg, N = 8
  CL/F: 14.5 (1.76) L/h
[4]; single oral 4 mg, N = 8
  CL/F: 15.0 (2.48) ^a L/h
[4]; single oral 10 mg, N = 8
  CL/F: 12.9 (1.24) L/h
P‐glycoprotein
  transporter substrate: substrate
[5]; 2 mg once daily
  CL/F: 13.9 (1.66) L/h
  RA (accumulation ratio): 1.11 (0.11)
[5]; 4 mg once daily
  CL/F: 15.3 (2.64) L/h
  RA (accumulation ratio): 1.06 (0.20)
[5]; 4 mg vs 2 mg
  Ratio of dose‐normalized geometric means AUCτ,ss (90%CI): 1.03 (0.97‐1.09)
  Ratio of dose‐normalized geometric means Cmax,ss (90%CI): 0.99 (0.91‐1.08)
[5]; 10 mg once daily
  CL/F: 13.1 (1.95) L/h
  RA (accumulation ratio): 1.05 (0.07)
[5]; 10 mg vs 2 mg
  Ratio of dose‐normalized geometric means AUCτ,ss (90%CI): 1.07 (0.94‐1.23)
  Ratio of dose‐normalized geometric means Cmax,ss (90%CI): 0.99 (0.81‐1.20)
[5]; human, plasma, oral, 2 mg
  AUC: 146 ng·h/mL
  Cmax: 28.6 ng/mL
  Tmax: 0.5 h
  half-life: 5.68 h
[5]; human, plasma, oral, 4 mg
  AUC: 268 ng·h/mL
  Cmax: 49.6 ng/mL
  half-life: 7.55 h
[5]; human, plasma, oral, 10 mg
  AUC: 778 ng·h/mL
  Cmax: 138 ng/mL
  half-life: 7.39 h
[5]; once‐daily dosing days 4 through 10, predose samples
  Attainment of steady‐state plasma concentrations: after the second day of once‐daily dosing; also recorded: after the second once‐daily dose
Safety and tolerability; 2 mg (N = 8)
  ALT increased, drug related (number of TEAEs [number of subjects with TEAEs]): 0
  ANC decreased, drug related (number of TEAEs [number of subjects with TEAEs]): 0
  AST increased, drug related (number of TEAEs [number of subjects with TEAEs]): 0
  Bilirubin increased, drug related (number of TEAEs [number of subjects with TEAEs]): 0
  ECG abnormal, drug related (number of TEAEs [number of subjects with TEAEs]): 0
  Hypotension, drug related (number of TEAEs [number of subjects with TEAEs]): 0
  Orthostatic hypotension, drug related (number of TEAEs [number of subjects with TEAEs]): 0
  Overall drug related TEAEs (number of TEAEs [number of subjects with TEAEs]): 0 (0)
  Total number of TEAEs (all severities were “mild”), n, all causalities: 2
  Number of subjects (%) with ≥1 AE, all causalities: 1 (12.5)
Safety and tolerability; 4 mg (N = 9)
  ALT increased, drug related (number of TEAEs [number of subjects with TEAEs]): 1 (1)
  ANC decreased, drug related (number of TEAEs [number of subjects with TEAEs]): 1 (1)
  AST increased, drug related (number of TEAEs [number of subjects with TEAEs]): 1 (1)
  Bilirubin increased, drug related (number of TEAEs [number of subjects with TEAEs]): 0
  ECG abnormal, drug related (number of TEAEs [number of subjects with TEAEs]): 0
  Hypotension, drug related (number of TEAEs [number of subjects with TEAEs]): 0
  Orthostatic hypotension, drug related (number of TEAEs [number of subjects with TEAEs]): 0
  Overall drug related TEAEs (number of TEAEs [number of subjects with TEAEs]): 3 (2)
  Total number of TEAEs (all severities were “mild”), n, all causalities: 3
  Number of subjects (%) with ≥1 AE, all causalities: 2 (22.2)
Safety and tolerability; 10 mg (N = 8)
  ALT increased, drug related (number of TEAEs [number of subjects with TEAEs]): 2 (2)
  ANC decreased, drug related (number of TEAEs [number of subjects with TEAEs]): 0
  AST increased, drug related (number of TEAEs [number of subjects with TEAEs]): 1 (1)
  Bilirubin increased, drug related (number of TEAEs [number of subjects with TEAEs]): 1 (1)
  ECG abnormal, drug related (number of TEAEs [number of subjects with TEAEs]): 0
  Hypotension, drug related (number of TEAEs [number of subjects with TEAEs]): 0
  Orthostatic hypotension, drug related (number of TEAEs [number of subjects with TEAEs]): 1 (1)
  Overall drug related TEAEs (number of TEAEs [number of subjects with TEAEs]): 5 (4)
  Total number of TEAEs (all severities were “mild”), n, all causalities: 6
  Number of subjects (%) with ≥1 AE, all causalities: 4 (50.0)
Safety and tolerability; all TEAEs reported during the study
  Severity of TEAEs: mild
Safety and tolerability; during the study
  Serious adverse events (SAEs): no SAEs reported
Safety and tolerability; following administration of baricitinib 2 to 10 mg
  12‐lead ECG changes: no clinically significant dose‐dependent ECG changes
Safety and tolerability; single and multiple oral once‐daily doses up to 10 mg
  Tolerability: generally well tolerated
[6]
  transporter substrate: substrate
[7]
  t1/2 compared with adult populations: substantially shorter
[8]; days 1 and 10
  time for ANC and ALC values to return to baseline postdose: ≤ 24 h
[8]; multiple dose 2 mg
  maximum mean decrease in ANC: 0.096 GI/L
[8]; multiple dose 4 mg
  maximum mean decrease in ANC: 0.706 GI/L
[8]; multiple dose 10 mg
  maximum mean decrease in ANC: 1.443 GI/L
[8]; single and multiple doses
  time of increase in ALC after dosing: 16 h
  time of maximum decrease in ANC after dosing: 8 h
[8]; single dose 2 mg
  maximum mean decrease from baseline in ANC: 0.616 GI/L
[8]; single dose 4 mg
  maximum mean decrease from baseline in ANC: 0.808 GI/L
[8]; single dose 10 mg
  maximum mean decrease from baseline in ANC: 1.706 GI/L

— publication PMC9292889 (Clinical Pharmacology in Drug Development, 2020)
